Experimental data: ChEMBL document CHEMBL1909532, “Comparative evaluation of two structurally related flavonoids, isoliquiritigenin and liquiritigenin, for their oral infection therapeutic potential” (J Nat Prod, 2011)
Converted amounts (≈) assume the structure as drawn. The source made the active and inactive calls. The rule behind the calls is not given here.

How the values were obtained:
Prevotella intermedia [1] = experiment: Antibacterial activity against Prevotella intermedia ATCC 25611 by microdilution technique in presence of 1% fetal bovine serum; type: functional, organism-based
Procedure, shortened: (§1)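 Broth microdilution growth assay, repeated in medium supplemented with 1% fetal bovine serum or with 10% unstimulated whole saliva.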

Prevotella intermedia [2] = experiment: Antibacterial activity against Prevotella intermedia ATCC 25611 at 40 ug/ml assessed as growth inhibition by microdilution technique relative to untreated control; type: functional; conditions: read-out: GI
Procedure, shortened: (§2)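 Broth microdilution against each strain; MIC read as lowest concentration with no growth. Growth also expressed as percent of compound-free control (set to 100%). Triplicate assays, two independent experiments, mean ± SD; Student's t test, p < 0.01.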

U-937 [3] = experiment: Cytotoxicity against human U937 cells assessed as loss of cell viability by MTT assay; type: cell-based
Procedure, shortened: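 PMA-differentiated U937 macrophages exposed to LPS or compound (up to 5 μg/mL) under the 24 h stimulation protocol; viability checked by MTT assay.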

U-937 [4] = experiment: Antiinflammatory activity in human U937 cells assessed as inhibition of LPS-induced IL8 secretion at 5 ug/ml after 24 hrs by ELISA relative to control; type: functional; conditions: U-937, 24 h
Procedure, shortened: (§3)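 U937 monocytes differentiated with 10 ng/mL PMA for 48 h, then placed in RPMI-1% FBS. Pretreated 2 h with compound (0, 0.2, 1, 5 μg/mL), then stimulated with A. actinomycetemcomitans ATCC 29522 LPS (1 μg/mL) for 24 h. Cytokines and MMP-9 in supernatants measured by ELISA at 450 nm. Triplicates, two experiments, mean ± SD.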

U-937 [5] = experiment: Antiinflammatory activity in human U937 cells assessed as inhibition of LPS-induced IL1-beta secretion at 5 ug/ml after 24 hrs by ELISA relative to control; type: functional; procedure, shortened: as §3
[6] = target: T1, Collagenase (Porphyromonas gingivalis) (UniProt P33437); experiment: Inhibition of Porphyromonas gingivalis ATCC 33277 collagenase assessed as remaining activity at 100 ug/ml after 4 hrs by fluorimetric analysis relative to control
T1 sequence (whole entry): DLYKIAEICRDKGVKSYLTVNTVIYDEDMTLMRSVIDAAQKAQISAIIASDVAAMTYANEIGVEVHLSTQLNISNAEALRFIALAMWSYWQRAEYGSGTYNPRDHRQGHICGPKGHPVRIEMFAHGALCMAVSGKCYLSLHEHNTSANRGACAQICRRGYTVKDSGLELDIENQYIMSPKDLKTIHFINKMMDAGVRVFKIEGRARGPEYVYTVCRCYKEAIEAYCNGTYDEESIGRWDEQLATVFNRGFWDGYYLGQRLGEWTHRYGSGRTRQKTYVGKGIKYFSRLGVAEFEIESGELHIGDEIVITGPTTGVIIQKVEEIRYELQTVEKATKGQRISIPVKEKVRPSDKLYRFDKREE
Procedure, shortened: (§4)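 Two-day P. gingivalis ATCC 33277 culture supernatant incubated with fluorescein-conjugated DQ type I collagen (stock 100 μg/mL) in TCNB buffer, compound final 0, 5, 25 or 100 μg/mL. Incubated 4 h in the dark at room temperature, then fluorescence read. Triplicates, mean ± SD.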

Prevotella intermedia [7] = experiment: Antibacterial activity against Prevotella intermedia ATCC 25611 by microdilution technique in presence of 10% unstimulated whole salive; type: functional, organism-based; procedure, shortened: as §1
[8] = target: T1, Collagenase (Porphyromonas gingivalis); experiment: Inhibition of Porphyromonas gingivalis ATCC 33277 collagenase assessed at 100 ug/ml after 4 hrs by fluorimetric analysis relative to control; procedure, shortened: as §4
U-937 [9] = experiment: Antiinflammatory activity in human U937 cells assessed as inhibition of LPS-induced of IL6 secretion at 5 ug/ml after 24 hrs by ELISA relative to control; type: functional; procedure, shortened: as §3
[10] = target: Transcription factor Jun (Homo sapiens) (UniProt P05412); experiment: Inhibition of LPS-induced AP-1 activation in human U937 cells at 5 ug/ml after 1 hr relative to control; type: cell-based; conditions: U-937
Chain of Transcription factor Jun (Homo sapiens) (P05412 whole entry): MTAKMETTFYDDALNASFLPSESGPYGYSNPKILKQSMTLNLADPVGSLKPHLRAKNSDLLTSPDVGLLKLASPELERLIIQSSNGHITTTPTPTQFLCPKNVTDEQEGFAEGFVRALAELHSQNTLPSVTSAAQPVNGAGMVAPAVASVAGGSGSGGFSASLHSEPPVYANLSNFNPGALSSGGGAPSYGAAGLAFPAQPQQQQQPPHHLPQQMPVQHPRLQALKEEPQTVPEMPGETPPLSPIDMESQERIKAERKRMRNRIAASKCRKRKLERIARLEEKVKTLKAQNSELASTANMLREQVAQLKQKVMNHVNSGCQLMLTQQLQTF
Procedure, shortened: (§5)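 PMA-differentiated U937 macrophages pretreated with compound (5 μg/mL) for 1 h, then given LPS (1 μg/mL) for 1 h at 37 °C. Whole-cell extracts adjusted to 1 mg/mL protein. NF-κB p65 and AP-1 activation measured by TransAM kits; controls had no pretreatment.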

[11] = target: Matrix metalloproteinase-9 (Homo sapiens) (UniProt P14780); experiment: Inhibition of human MMP9 assessed as remaining activity at 25 ug/ml after 4 hrs by fluorimetric analysis relative to control
Chain of Matrix metalloproteinase-9 (Homo sapiens) (P14780 whole entry): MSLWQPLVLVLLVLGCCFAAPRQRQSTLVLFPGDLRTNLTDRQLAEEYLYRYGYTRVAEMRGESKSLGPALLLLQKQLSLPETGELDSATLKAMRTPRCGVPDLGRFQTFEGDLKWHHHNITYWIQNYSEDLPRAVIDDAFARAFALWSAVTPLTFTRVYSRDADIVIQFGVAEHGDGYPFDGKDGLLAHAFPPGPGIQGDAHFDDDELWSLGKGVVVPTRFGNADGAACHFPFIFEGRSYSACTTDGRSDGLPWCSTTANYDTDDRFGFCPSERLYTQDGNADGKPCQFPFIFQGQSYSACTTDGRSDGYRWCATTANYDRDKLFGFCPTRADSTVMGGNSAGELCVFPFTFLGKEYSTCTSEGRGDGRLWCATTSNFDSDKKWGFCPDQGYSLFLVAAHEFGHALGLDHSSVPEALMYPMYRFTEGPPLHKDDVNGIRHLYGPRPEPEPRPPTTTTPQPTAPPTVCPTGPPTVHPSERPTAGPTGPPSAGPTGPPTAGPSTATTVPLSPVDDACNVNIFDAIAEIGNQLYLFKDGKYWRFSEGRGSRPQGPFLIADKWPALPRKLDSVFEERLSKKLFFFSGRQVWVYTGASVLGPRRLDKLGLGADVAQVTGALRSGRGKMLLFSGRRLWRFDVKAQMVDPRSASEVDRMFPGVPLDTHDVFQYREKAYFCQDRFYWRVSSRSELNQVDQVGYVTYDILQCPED
Procedure, shortened: (§6)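 Active human recombinant MMP-9 (final 100 ng/mL) in TCNB buffer (50 mM Tris-HCl, 10 mM CaCl2, 150 mM NaCl, 0.05% Brij35, pH 7.5) with fluorescein-conjugated DQ gelatin (stock 1 mg/mL); compound final 0, 5, 25 or 100 μg/mL. Incubated 4 h at 37 °C in the dark; fluorescence at ex 490/em 520 nm.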

[12] = target: Matrix metalloproteinase-9 (Homo sapiens) (UniProt P14780); experiment: Inhibition of human MMP9 assessed as remaining activity at 5 ug/ml after 4 hrs by fluorimetric analysis relative to control; procedure, shortened: as §6
[13] = target: Transcription factor p65 (Homo sapiens) (UniProt Q04206); experiment: Inhibition of LPS-induced NF-kappaB p65 activation in human U937 cells at 5 ug/ml after 1 hr relative to control; type: cell-based; conditions: U-937; procedure, shortened: as §5
Chain of Transcription factor p65 (Homo sapiens) (Q04206 whole entry): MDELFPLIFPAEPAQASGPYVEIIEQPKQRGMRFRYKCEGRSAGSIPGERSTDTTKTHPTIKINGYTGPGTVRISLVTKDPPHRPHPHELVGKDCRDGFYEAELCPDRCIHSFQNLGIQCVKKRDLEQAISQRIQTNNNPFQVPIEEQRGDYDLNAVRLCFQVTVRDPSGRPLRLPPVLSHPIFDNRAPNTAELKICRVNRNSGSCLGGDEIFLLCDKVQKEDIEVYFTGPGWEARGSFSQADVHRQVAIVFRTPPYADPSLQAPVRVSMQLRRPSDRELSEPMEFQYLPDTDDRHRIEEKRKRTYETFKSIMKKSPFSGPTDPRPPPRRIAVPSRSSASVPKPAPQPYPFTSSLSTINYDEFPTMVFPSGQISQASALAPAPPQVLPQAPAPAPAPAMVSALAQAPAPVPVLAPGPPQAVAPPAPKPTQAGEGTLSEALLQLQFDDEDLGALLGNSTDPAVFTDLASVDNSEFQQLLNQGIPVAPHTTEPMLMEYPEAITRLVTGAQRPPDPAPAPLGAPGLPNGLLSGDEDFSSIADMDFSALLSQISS

U-937 [14] = experiment: Antiinflammatory activity in human U937 cells assessed as inhibition of LPS-induced TNFalpha secretion at 5 ug/ml after 24 hrs by ELISA relative to control; type: functional; conditions: U-937, 24 h; procedure, shortened: as §3
[15] = target: Matrix metalloproteinase-9 (Homo sapiens) (UniProt P14780); experiment: Inhibition of human MMP9 assessed as remaining activity at 100 ug/ml after 4 hrs by fluorimetric analysis relative to control; procedure, shortened: as §6
U-937 [16] = experiment: Antiinflammatory activity in human U937 cells assessed as inhibition of LPS-induced CCL5 secretion at 5 ug/ml after 24 hrs by ELISA relative to control; type: functional; procedure, shortened: as §3
[17] = target: T1, Collagenase (Porphyromonas gingivalis); experiment: Inhibition of Porphyromonas gingivalis ATCC 33277 collagenase assessed as remaining activity at 5 ug/ml after 4 hrs by fluorimetric analysis relative to control; procedure, shortened: as §4
[18] = target: T1, Collagenase (Porphyromonas gingivalis); experiment: Inhibition of Porphyromonas gingivalis ATCC 33277 collagenase assessed as remaining activity at 25 ug/ml after 4 hrs by fluorimetric analysis relative to control; procedure, shortened: as §4
U-937 [19] = experiment: Antiinflammatory activity in human U937 cells assessed as inhibition of LPS-induced MMP9 secretion at 5 ug/ml after 24 hrs by ELISA relative to control; type: functional; conditions: U-937, 24 h; procedure, shortened: as §3
Prevotella intermedia [20] = experiment: Antibacterial activity against Prevotella intermedia ATCC 25611 assessed as growth inhibition at 5 ug/ml by microdilution technique relative to untreated control; type: functional; conditions: read-out: GI; procedure, shortened: as §2
Porphyromonas gingivalis [21] = experiment: Bactericidal activity against Porphyromonas gingivalis ATCC 33277 at 40 ug/ml by microdilution technique; type: functional, organism-based
Procedure, shortened: (§7)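 MBC: aliquots from wells without visible growth spread on agar plates and incubated five days under appropriate conditions; MBC is the lowest concentration giving no colonies.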

Porphyromonas gingivalis [22] = experiment: Antibacterial activity against Porphyromonas gingivalis ATCC 33277 by microdilution technique; type: functional; procedure, shortened: as §2
Fusobacterium nucleatum [23] = experiment: Antibacterial activity against Fusobacterium nucleatum ATCC 25586 by microdilution technique in presence of 1% fetal bovine serum; type: functional, organism-based; procedure, shortened: as §1
Prevotella intermedia [24] = experiment: Bactericidal activity against Prevotella intermedia ATCC 25611 at 20 ug/ml by microdilution technique; type: functional, organism-based; procedure, shortened: as §7
Fusobacterium nucleatum [25] = experiment: Antibacterial activity against Fusobacterium nucleatum ATCC 25586 at 40 ug/ml assessed as growth inhibition by microdilution technique relative to untreated control; type: functional; conditions: read-out: GI; procedure, shortened: as §2
U-937 [26] = experiment: Antiinflammatory activity in human U937 cells assessed as inhibition of LPS-induced TNFalpha secretion after 24 hrs by ELISA; type: functional, cell-based; procedure, shortened: as §3
U-937 [27] = experiment: Antiinflammatory activity in human U937 cells assessed as inhibition of LPS-induced CCL5 secretion after 24 hrs by ELISA; type: functional, cell-based; procedure, shortened: as §3
Prevotella intermedia [28] = experiment: Antibacterial activity against Prevotella intermedia ATCC 25611 by microdilution technique; type: functional; procedure, shortened: as §2
Fusobacterium nucleatum [29] = experiment: Antibacterial activity against Fusobacterium nucleatum ATCC 25586 by microdilution technique; type: functional, organism-based; procedure, shortened: as §2
U-937 [30] = experiment: Antiinflammatory activity in human U937 cells assessed as inhibition of LPS-induced IL8 secretion after 24 hrs by ELISA; type: functional, cell-based; procedure, shortened: as §3
U-937 [31] = experiment: Antiinflammatory activity in human U937 cells assessed as inhibition of LPS-induced IL1-beta secretion after 24 hrs by ELISA; type: functional, cell-based; procedure, shortened: as §3
Fusobacterium nucleatum [32] = experiment: Antibacterial activity against Fusobacterium nucleatum ATCC 25586 by microdilution technique in presence of 10% unstimulated whole salive; type: functional, organism-based; procedure, shortened: as §1
U-937 [33] = experiment: Antiinflammatory activity in human U937 cells assessed as inhibition of LPS-induced IL6 secretion at 0.2 ug/ml after 24 hrs by ELISA relative to control; type: functional, cell-based; procedure, shortened: as §3
Porphyromonas gingivalis [34] = experiment: Antibacterial activity against Porphyromonas gingivalis ATCC 33277 by microdilution technique in presence of 1% fetal bovine serum; type: functional, organism-based; procedure, shortened: as §1
U-937 [35] = experiment: Antiinflammatory activity in human U937 cells assessed as inhibition of LPS-induced IL1-beta secretion at 0.2 ug/ml after 24 hrs by ELISA relative to control; type: functional, cell-based; procedure, shortened: as §3
Porphyromonas gingivalis [36] = experiment: Antibacterial activity against Porphyromonas gingivalis ATCC 33277 by microdilution technique in presence of 10% unstimulated whole salive; type: functional, organism-based; procedure, shortened: as §1
U-937 [37] = experiment: Antiinflammatory activity in human U937 cells assessed as inhibition of LPS-induced IL6 secretion after 24 hrs by ELISA; type: functional, cell-based; procedure, shortened: as §3

O=C1C[C@@H](c2ccc(O)cc2)Oc2cc(O)ccc21 [LIQUIRTIGENIN]
Activity (Prevotella intermedia [1]): Active | inhibition of growth at 40 µg/mL (Prevotella intermedia [2]): 85% | Activity (U-937 [3]): Non-toxic | inhibition at 5 µg/mL (U-937 [4]): 11% | inhibition at 5 µg/mL (U-937 [5]; U-937, 24 h): 34% | Activity [6]: 79% | Activity (Prevotella intermedia [7]): Active | inhibition [8]: 21% | inhibition at 5 µg/mL (U-937 [9]; U-937, 24 h): 23% | inhibition [10]: 20% | Activity [11]: 95% | Activity [12]: 95% | inhibition [13]: 39% | inhibition at 5 µg/mL (U-937 [14]): 17% | Activity [15]: 87% | inhibition at 5 µg/mL (U-937 [16]; U-937, 24 h): 24% | Activity [17]: 83% | Activity [18]: 82% | inhibition at 5 µg/mL (U-937 [19]): 24%

O=C(/C=C/c1ccc(O)cc1)c1ccc(O)cc1O [ISOLIQUIRITIGENIN]
Activity (Prevotella intermedia [1]): Active | inhibition of growth at 5 µg/mL (Prevotella intermedia [20]): 58% | inhibition (Porphyromonas gingivalis [21]): inactive | Activity (U-937 [3]): Non-toxic | inhibition at 5 µg/mL (U-937 [4]): 34% | inhibition (U-937 [5]): Active | Activity (Porphyromonas gingivalis [22]): Dose-dependent effect | MIC (Porphyromonas gingivalis [22]): 40 µg/mL (≈ 156 µM) | Activity [6]: 48% | Activity (Prevotella intermedia [7]): Active | inhibition [8]: 52% | inhibition (U-937 [9]): Active | Activity (Fusobacterium nucleatum [23]): Active | inhibition (Prevotella intermedia [24]): Active | inhibition of growth at 40 µg/mL (Fusobacterium nucleatum [25]): 70% | inhibition [10]: Active | Activity [11]: 91% | inhibition (U-937 [26]): Dose-dependent effect | inhibition (U-937 [27]): Dose-dependent effect | Activity [12]: 97% | inhibition [13]: Active | Activity (Prevotella intermedia [28]): Dose-dependent effect | MIC (Prevotella intermedia [28]): 10 µg/mL (≈ 39 µM) | inhibition at 5 µg/mL (U-937 [14]): 87% | Activity [15]: 67% | Activity (Fusobacterium nucleatum [29]): Dose-dependent effect | inhibition (U-937 [30]): Dose-dependent effect | inhibition (U-937 [31]): Dose-dependent effect | Activity (Fusobacterium nucleatum [32]): Active | inhibition (U-937 [16]): Active | inhibition (U-937 [33]): Active | Activity [17]: 82% | Activity (Porphyromonas gingivalis [34]): Active | inhibition (U-937 [35]): Active | Activity [18]: 78% | Activity (Porphyromonas gingivalis [36]): Active | inhibition (U-937 [37]): Dose-dependent effect | inhibition at 5 µg/mL (U-937 [19]): 89%
